Measured values from PMC2875079 (Journal of medicinal chemistry, 2010).
One block for each molecule: values may come before it.

Key:
[1] = target: diacylglycerol kinase type ζ (Homo sapiens, UniProt Q13574); assay: Specificity test at recombinant diacylglycerol kinase type ζ; type: biochemical; conditions: at concentrations up to 100 μM
PKCα = PKCα (Homo sapiens, UniProt P17252); assay: Specificity test at PKCα; type: biochemical; conditions: at concentrations up to 10 μM
mouse SphK2 = target: T1, mouse SphK2 (Mus musculus, UniProt Q9JIA7); assay: Sphingosine kinase assay, recombinant SphK2; type: biochemical; conditions: for Inhibition of SphK2: at concentrations up to 100 μM
T1 sequence (Q9JIA7 1-617): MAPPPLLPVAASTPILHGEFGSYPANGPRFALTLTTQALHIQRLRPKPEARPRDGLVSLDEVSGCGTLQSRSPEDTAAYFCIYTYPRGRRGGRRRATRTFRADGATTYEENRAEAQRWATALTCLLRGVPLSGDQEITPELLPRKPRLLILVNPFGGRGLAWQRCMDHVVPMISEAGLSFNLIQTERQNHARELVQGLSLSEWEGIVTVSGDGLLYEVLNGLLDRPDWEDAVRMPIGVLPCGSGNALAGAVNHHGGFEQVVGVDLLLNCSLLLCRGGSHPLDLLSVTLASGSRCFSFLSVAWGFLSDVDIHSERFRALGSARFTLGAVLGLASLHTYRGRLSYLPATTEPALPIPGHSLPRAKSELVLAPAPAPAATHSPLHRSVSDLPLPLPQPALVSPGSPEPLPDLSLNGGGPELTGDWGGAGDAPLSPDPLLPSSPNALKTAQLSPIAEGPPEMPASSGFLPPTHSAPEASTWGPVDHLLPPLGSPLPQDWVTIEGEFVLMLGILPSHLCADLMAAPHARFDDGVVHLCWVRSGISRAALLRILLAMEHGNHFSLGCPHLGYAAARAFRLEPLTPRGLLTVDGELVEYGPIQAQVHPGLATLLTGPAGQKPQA

[2] = target: T2, diacylglycerol kinase type δ1 (Homo sapiens, UniProt Q16760); assay: Specificity test at recombinant diacylglycerol kinase type δ1; type: biochemical; conditions: at concentrations up to 100 μM
T2 sequence (Q16760 1-1170 isoform Q16760-2): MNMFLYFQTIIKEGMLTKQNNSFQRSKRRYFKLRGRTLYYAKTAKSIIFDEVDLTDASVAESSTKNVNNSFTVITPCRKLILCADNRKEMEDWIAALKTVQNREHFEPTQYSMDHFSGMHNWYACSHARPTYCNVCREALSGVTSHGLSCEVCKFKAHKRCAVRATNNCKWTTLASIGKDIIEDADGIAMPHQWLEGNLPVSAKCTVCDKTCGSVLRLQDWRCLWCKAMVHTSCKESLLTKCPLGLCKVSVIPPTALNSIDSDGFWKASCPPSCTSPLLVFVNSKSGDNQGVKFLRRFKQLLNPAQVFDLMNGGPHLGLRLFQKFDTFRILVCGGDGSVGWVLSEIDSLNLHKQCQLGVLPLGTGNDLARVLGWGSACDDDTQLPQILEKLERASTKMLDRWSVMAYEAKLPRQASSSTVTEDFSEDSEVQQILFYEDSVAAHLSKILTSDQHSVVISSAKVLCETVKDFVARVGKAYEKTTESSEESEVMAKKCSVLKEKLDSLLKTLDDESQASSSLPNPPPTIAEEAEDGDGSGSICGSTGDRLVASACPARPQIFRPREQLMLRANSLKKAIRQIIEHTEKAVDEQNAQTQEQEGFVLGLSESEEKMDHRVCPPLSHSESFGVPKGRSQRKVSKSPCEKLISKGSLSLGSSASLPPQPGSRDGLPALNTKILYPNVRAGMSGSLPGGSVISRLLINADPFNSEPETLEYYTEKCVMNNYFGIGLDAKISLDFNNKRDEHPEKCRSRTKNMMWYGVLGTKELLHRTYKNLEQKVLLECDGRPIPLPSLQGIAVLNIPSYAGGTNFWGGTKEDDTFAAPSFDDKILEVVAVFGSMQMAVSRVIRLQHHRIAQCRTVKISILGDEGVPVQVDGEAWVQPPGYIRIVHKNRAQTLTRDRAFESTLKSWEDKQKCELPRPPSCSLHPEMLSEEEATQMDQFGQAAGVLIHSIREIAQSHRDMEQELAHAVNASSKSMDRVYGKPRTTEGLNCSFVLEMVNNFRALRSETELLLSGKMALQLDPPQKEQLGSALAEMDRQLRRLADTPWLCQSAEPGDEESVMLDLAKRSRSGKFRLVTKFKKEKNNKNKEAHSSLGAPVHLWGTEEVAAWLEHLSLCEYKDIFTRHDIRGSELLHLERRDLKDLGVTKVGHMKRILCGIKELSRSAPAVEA

[3] = target: diacylglycerol kinase type γ (Homo sapiens, UniProt P49619); assay: Specificity test at recombinant diacylglycerol kinase type γ; type: biochemical; conditions: at concentrations up to 100 μM
Human SphK1 = Human SphK1 (Homo sapiens, UniProt Q9NYA1); assay: Sphingosine kinase assay, recombinant SphK1; type: biochemical; conditions: for Inhibition of SphK1: at concentrations up to 100 μM
SphKs = conditions: cited from earlier work
SphK1 = conditions: read-out: KM of SphK1 for sphingosine; cited from earlier work
SphK2 = conditions: read-out: KM of SphK2 for sphingosine; cited from earlier work
[4] = in water and DMSO; cited from earlier work
[5] = test system: vascular smooth muscle cells; assay: Smooth muscle cell proliferation, BrdU incorporation; type: cell-based, rat; conditions: pre-treated 30 min, 10% serum 24 hours, Figure 3D
Method in brief: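 Rat aortic vascular smooth muscle cells were pre-treated 30 min with a dose range of test compound, then stimulated with 10% FBS for 24 h. Proliferation was read as BrdU (10 μM) incorporation by immunoassay. N=6 biological replicates; mean ± st dev; P < 0.05 marked.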

[6] = test system: vascular smooth muscle cells; assay: Intracellular S1P concentration by LC/MS in serum-stimulated smooth muscle cells; type: cell-based, rat; conditions: pre-treated 30 min, then 10% serum; Figure 3C
Method in brief: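 Rat aortic smooth muscle cells were pre-treated with test compound for 30 min, then given 10% FBS for 12 h. Cells were washed in PBS and scraped into ice-cold MeOH, then extracted with CHCl3/0.1 M HCl containing 50 pmol C17 S1P internal standard. The organic phase was acetylated (acetic anhydride/pyridine). Analysis used C8 LC with […] ESI-MS/MS (BisAcS1P 462/402), quantified against calibration curves. N=2 biological replicates; mean ± st dev.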

[7] = test system: vascular smooth muscle cells; assay: Cell viability / cytotoxic response, Promega MultiTox-Fluor Assay; type: cell-based; conditions: 0.001 μM – 100 μM, Figure 3F
Method in brief: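 Rat aortic vascular smooth muscle cells, cultured in vitro. Test compound applied at 0.001–100 μM, with 20 μM cyclosporine A as comparator. Cytotoxicity read with the MultiTox-Fluor fluorescence kit. N=3 biological replicates; mean ± st dev; P < 0.05 marked.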

[8] = test system: vascular smooth muscle cells; assay: Cytotoxicity on visual microscopic inspection; type: cell-based; conditions: 10% FBS + compound (10 μM), light microscopy; Figure 3E
Method in brief: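 Rat aortic vascular smooth muscle cells were imaged by light microscopy at 20× magnification. Conditions were untreated control, 10% FBS, and 10% FBS plus test compound at 10 μM. Cytotoxicity was judged by visual inspection.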

[9] = substrate: CCCCCCCCCCCCC/C=C/[C@@H](O)[C@@H](N)CO; assay: Sphingosine kinase assay, recombinant SphK1; type: biochemical, human; conditions: other: substrate D-erythro-sphingosine, absence of inhibitor
[10] = substrate: CCCCCCCCCCCCC/C=C/[C@@H](O)[C@@H](N)CO; assay: Sphingosine kinase assay, recombinant SphK2; type: biochemical, mouse; conditions: other: substrate D-erythro-sphingosine, absence of inhibitor

diacylglycerol kinase type ζ, sequence (Q13574 whole entry): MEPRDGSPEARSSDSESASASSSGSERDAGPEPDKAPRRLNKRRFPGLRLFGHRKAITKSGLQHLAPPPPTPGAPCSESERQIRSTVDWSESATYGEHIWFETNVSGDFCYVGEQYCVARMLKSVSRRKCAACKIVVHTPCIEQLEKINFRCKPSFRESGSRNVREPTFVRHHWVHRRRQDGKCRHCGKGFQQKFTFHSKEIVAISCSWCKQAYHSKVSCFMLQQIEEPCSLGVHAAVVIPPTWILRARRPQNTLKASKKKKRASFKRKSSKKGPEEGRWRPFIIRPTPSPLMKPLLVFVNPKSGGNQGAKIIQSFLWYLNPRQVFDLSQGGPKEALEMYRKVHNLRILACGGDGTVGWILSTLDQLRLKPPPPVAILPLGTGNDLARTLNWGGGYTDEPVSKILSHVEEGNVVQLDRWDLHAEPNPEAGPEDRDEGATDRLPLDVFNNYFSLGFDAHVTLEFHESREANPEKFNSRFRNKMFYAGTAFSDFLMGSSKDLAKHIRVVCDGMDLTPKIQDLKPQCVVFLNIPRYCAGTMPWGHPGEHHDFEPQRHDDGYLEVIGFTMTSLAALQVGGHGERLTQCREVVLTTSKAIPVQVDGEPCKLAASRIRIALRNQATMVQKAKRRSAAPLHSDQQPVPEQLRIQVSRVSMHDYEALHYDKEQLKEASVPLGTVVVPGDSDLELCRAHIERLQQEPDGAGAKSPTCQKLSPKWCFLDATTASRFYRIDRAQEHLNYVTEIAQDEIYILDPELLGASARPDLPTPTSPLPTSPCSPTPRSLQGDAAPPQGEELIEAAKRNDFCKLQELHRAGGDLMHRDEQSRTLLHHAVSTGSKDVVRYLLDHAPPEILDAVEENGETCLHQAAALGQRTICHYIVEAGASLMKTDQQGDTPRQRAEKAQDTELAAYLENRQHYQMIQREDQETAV
diacylglycerol kinase type γ, sequence (P49619 whole entry): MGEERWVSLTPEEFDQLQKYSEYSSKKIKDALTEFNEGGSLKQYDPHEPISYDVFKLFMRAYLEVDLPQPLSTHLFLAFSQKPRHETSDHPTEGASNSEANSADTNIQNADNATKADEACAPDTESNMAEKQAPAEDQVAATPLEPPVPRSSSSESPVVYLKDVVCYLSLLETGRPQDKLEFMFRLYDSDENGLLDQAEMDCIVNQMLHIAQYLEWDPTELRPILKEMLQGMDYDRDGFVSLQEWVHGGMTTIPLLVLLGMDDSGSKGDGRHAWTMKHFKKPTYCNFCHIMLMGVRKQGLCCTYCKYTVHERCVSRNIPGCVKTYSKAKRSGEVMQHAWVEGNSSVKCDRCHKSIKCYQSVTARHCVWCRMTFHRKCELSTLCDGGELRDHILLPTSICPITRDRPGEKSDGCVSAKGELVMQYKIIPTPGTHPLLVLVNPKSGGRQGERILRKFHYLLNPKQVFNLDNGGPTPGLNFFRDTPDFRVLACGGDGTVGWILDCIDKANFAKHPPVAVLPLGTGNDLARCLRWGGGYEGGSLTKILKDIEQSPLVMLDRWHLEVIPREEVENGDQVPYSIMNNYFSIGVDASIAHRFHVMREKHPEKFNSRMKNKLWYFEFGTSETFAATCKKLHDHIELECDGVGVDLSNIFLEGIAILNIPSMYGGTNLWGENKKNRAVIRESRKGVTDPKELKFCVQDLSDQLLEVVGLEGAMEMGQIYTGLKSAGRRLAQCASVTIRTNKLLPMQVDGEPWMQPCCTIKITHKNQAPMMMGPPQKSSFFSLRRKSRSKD

- Inhibition of diacylglycerol kinase type ζ [1]: no inhibition
- Inhibition of PKCα (PKCα): no inhibition
- Ki (mouse SphK2): 6 µM
- Inhibition of diacylglycerol kinase type δ1 [2]: no inhibition
- Inhibition of diacylglycerol kinase type γ [3]: no inhibition
Molecule: CCCCCCCCCCCCc1ccc(NC(=O)C2(C(=N)N)CC2)cc1.Cl [compound 28, 1-carbamimidoyl-N-(4-dodecylphenyl)cyclopropanecarboxamide hydrochloride]

- Inhibition of SphK1 (Human SphK1): no inhibition
- Inhibition of SphK2 (mouse SphK2): no inhibition
Molecule: CCCCCCCCc1ccc(C(=O)N[C@@H](C)C(N)=O)cc1 [compound 13, (S)-N-(1-amino-1-oxopropan-2-yl)-4-octylbenzamide]

Molecule: CCCCCCCCCCCCC/C=C/[C@@H](O)[C@H](N)CO [D-(+)-threo-sphingosine]
- Inhibition of the SphKs (SphKs): weak inhibitor

Molecule: CCCCCCCCCCCCC/C=C/[C@@H](O)[C@@H](N)CO [Sphingosine, D-erythro-sphingosine]
- Km (SphK1): ~10 µM
- Km (SphK2): ~5 µM

Molecule: Cn1cc(NC(=O)c2cc(NC(=O)c3cc(NC=O)cn3C)cn2C)cc1C(=O)NCCC(=N)N [Distamycin A]
- pKa [4]: 11.6

- Inhibition of diacylglycerol kinase type ζ [1]: no inhibition
- Inhibition of PKCα (PKCα): no inhibition
- Inhibition of diacylglycerol kinase type δ1 [2]: no inhibition
- Inhibition of diacylglycerol kinase type γ [3]: no inhibition
Molecule: CCCCCCCCCCCCc1ccc(C(=O)NC2(C(=N)N)CC2)cc1.Cl [compound 23, N-(1-carbamimidoylcyclopropyl)-4-dodecylbenzamide hydrochloride]

- Inhibition of SphK1 (Human SphK1): no inhibition
- Inhibition of SphK2 (mouse SphK2): no inhibition
Molecule: CCCCCCCCc1ccc(C(=O)N[C@@H](C)C(=O)O)cc1 [compound 12, (S)-2-(4-octylbenzamido)propanoic acid]

Molecule: CCCCCCCCc1ccc(C(=O)N[C@@H](C)C(=N)N)cc1.Cl [compound 9, (S)-N-(1-amino-1-iminopropan-2-yl)-4-octylbenzamide hydrochloride]
- Ki (Human SphK1): 55 µM
- Blocked serum-induced smooth muscle cell proliferation [5]: blocked
- Serum-induced changes in S1P intracellular concentration [6]: blocked
- Cytotoxicity/death in cell viability assay [7]: did not induce cytotoxicity/death
- Cytotoxicity on visual microscopic inspection [8]: not cytotoxic
- Ki (mouse SphK2): 20 µM

B1: Human SphK1 (Homo sapiens) (protein)
chain: MDPAGGPRGVLPRPCRVLVLLNPRGGKGKALQLFRSHVQPLLAEAEISFTLMLTERRNHARELVRSEELGRWDALVVMSGDGLMHEVVNGLMERPDWETAIQKPLCSLPAGSGNALAASLNHYAGYEQVTNEDLLTNCTLLLCRRLLSPMNLLSLHTASGLRLFSVLSLAWGFIADVDLESEKYRRLGEMRFTLGTFLRLAALRTYRGRLAYLPVGRVGSKTPASPVVVQQGPVDAHLVPLEEPVPSHWTVVPDEDFVLVLALLHSHLGSEMFAAPMGRCAAGVMHLFYVRAGVSRAMLLRLFLAMEKGRHMEYECPYLVYVPVVAFRLEPKDGKGVFAVDGELMVSEAVQGQVHPNYFWMVSGCVEPPPSWKPQQMPPPEEPL
- Km [9]: 10 µM

B2: mouse SphK2 (Mus musculus) (protein)
chain: MAPPPLLPVAASTPILHGEFGSYPANGPRFALTLTTQALHIQRLRPKPEARPRDGLVSLDEVSGCGTLQSRSPEDTAAYFCIYTYPRGRRGGRRRATRTFRADGATTYEENRAEAQRWATALTCLLRGVPLSGDQEITPELLPRKPRLLILVNPFGGRGLAWQRCMDHVVPMISEAGLSFNLIQTERQNHARELVQGLSLSEWEGIVTVSGDGLLYEVLNGLLDRPDWEDAVRMPIGVLPCGSGNALAGAVNHHGGFEQVVGVDLLLNCSLLLCRGGSHPLDLLSVTLASGSRCFSFLSVAWGFLSDVDIHSERFRALGSARFTLGAVLGLASLHTYRGRLSYLPATTEPALPIPGHSLPRAKSELVLAPAPAPAATHSPLHRSVSDLPLPLPQPALVSPGSPEPLPDLSLNGGGPELTGDWGGAGDAPLSPDPLLPSSPNALKTAQLSPIAEGPPEMPASSGFLPPTHSAPEASTWGPVDHLLPPLGSPLPQDWVTIEGEFVLMLGILPSHLCADLMAAPHARFDDGVVHLCWVRSGISRAALLRILLAMEHGNHFSLGCPHLGYAAARAFRLEPLTPRGLLTVDGELVEYGPIQAQVHPGLATLLTGPAGQKPQA
- Km [10]: 5 µM
